proKLK7 act – activates the human kallikrein-7 zymogen | P49862 | purified proKLK7, EDANS-DABCYL substrate fluorescence; 100% is mature enzyme control, 0% vehicle | activation, % at 7 µM | 0.9% of 370,000 active | AID 652039;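 active = activation above the mean of all tested compounds plus 3 SD, computed per campaign excluding outliers beyond control limits, cut at about 13% in these data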
Wee1 degr inh – blocks degradation of human Wee1 kinase; 1.2% of 220,000 active; reporter increase, % at 5 µM; P30291; HeLa Luc-Wee1K328M stability, luciferase luminescence; 100% = proteasome inhibitor MG132 effect;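 active = activation above the mean of all tested compounds plus 3 SD, set per screening run, cut at about 8.8% in these data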;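 also: cells exposed to compound for 20 h before luminescence read; 0% = DMSO alone and 100% = MG132 at 30 µM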
Target sequence (P30291 whole entry K328M): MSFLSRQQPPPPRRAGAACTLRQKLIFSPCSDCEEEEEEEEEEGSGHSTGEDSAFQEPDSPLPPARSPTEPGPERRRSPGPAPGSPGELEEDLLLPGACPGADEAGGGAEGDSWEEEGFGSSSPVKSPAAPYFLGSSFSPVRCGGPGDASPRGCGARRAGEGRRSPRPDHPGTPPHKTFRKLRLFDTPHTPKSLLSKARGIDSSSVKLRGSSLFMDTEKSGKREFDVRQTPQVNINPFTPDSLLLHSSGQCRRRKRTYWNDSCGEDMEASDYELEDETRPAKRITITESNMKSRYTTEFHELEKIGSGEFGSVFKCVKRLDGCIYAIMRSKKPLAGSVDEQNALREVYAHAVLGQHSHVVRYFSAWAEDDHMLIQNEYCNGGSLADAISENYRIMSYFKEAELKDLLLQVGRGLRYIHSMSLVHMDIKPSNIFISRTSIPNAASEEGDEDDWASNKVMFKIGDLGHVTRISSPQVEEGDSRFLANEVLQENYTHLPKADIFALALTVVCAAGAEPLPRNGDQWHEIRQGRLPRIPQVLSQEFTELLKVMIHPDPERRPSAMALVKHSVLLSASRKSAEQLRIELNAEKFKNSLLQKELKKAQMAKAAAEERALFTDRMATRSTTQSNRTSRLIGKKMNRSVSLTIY
AI-2 QS mod – modulates the Vibrio harveyi AI-2 quorum sensing system; 0.4% of 300,000 active; AID 2094; Vibrio harveyi JMH597 AI-2 luminescence/OD600 ratio, 9 h; active compounds read low; strain lacks LuxN and CqsS sensors; 0 = neutral-control median; activity change, % at 7.5 µM; in the data active = activity change below about -75%, passing the limit was not always enough; inconclusive = no clear call, values can overlap the other calls;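 also: luminescence divided by OD600 gain over 9 h not by final OD600 alone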
RanGTP-Impb inh – disruptors of Ran-importin-beta complex formation – biochemical, FRET, CFP-Ran, YFP-importin-beta, homogeneous, primary screen; cell-free CFP-Ran/YFP-importin-beta FRET ratio; inhibition, % (no concentration beside the values); 1.1% of 300,000 active;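 active = more than half of the replicate wells show a fall in the fluorescence ratio signal beyond about 16%, limit read from the data, passing the limit was not always enough; inconclusive = exactly half of the replicate wells pass the set limit; inactive = fewer than half of replicates pass the limit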;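 also: 0% = DMSO wells and 100% = Ran loaded with GDP instead of GTP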
Runt-SMMHC FRET – inhibitors of human RUNX1 Runt domain binding to CBFb-SMMHC. AID 1434. Q01196+Q13951. inhibition, % at 20 µM. 0.74% of 220,000 active. Cerulean-Runt/Venus-CBFb-SMMHC FRET ratio 530/480, 1 h;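 active = mean inhibition across duplicate retests at 20 µM reaching about 50%, limit read from the data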;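 also: 0% = DMSO wells and 100% = wells with excess untagged CBFb-SMMHC; inhibitors lower the FRET ratio by blocking Runt binding to CBFb-SMMHC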
Runt-CBFb FRET – blocks binding of human RUNX1 Runt domain to CBFb; Q01196+Q13951; 0.46% of 220,000 active; Cerulean-Runt/Venus-CBFb FRET ratio 530/480, 1 h; inhibition, % at 20 µM;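 active = inhibition over about 50% at 20 µM in the single-dose screen, limit read from the data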;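 also: 0% = DMSO wells and 100% = excess unlabeled CBFb competitor control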
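Assay system: Cerulean-Runt domain fusion protein, energy donor; Signal: fluorescence energy transfer, 422 nm excitation, 530/480 nm emission; Timing: 1 h compound exposure, room temperature; Control set: unlabeled CBFb; Medium: Tris buffer pH 7.5 with salts and BSA; Compound: single test concentration of 20 µM, 1% DMSO final; Probe or stimulus: Venus-CBFb 100 nM.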
* marks the source's active call; other numbers are inactive results; u = inconclusive; x = not tested or not shown; ! = a repeat was not active. Sampled rows, rich in hits. Any-hit rate of the full collection: about 2.9%.

SMILES	proKLK7 act	Wee1 degr inh	AI-2 QS mod	RanGTP-Impb inh	Runt-SMMHC FRET	Runt-CBFb FRET
O=C(N[C@@H](Cc1cccnc1)C(=O)N1CCC[C@H]1C(=O)NCCc1ccccc1Cl)c1cccs1	0	x	x	x	x	x
Cc1ccc2[nH]c(=O)c(C(c3nnnn3Cc3ccccc3)N3CCc4ccccc43)cc2c1 (configuration not stated)	0	-1	13	20*	-1	11
CC(C)NC(=O)c1nc2c(nnn2Cc2cccc(Cl)c2)c(=O)[nH]1	0	x	23	-5	x	x
CCOC1=C2[C@@H](CN(S(=O)(=O)c3ccc(C)cc3)[C@H]2c2cccc3ccccc23)[C@H]2C(=O)N(C3CCCCC3)C(=O)[C@H]2C1	0	x	x	x	x	x
COc1ccc(C(=O)N/N=C/c2sc3ccccc3c2O)cc1	x	0	-92*	8	71	18
O=[N+]([O-])c1ccc(S(=O)(=O)NCCc2ccncc2)cc1	0	-1	13	u	-2	0
CC(/C=N/NC(=O)c1cccs1)=C\c1ccco1	0	4	12	20*	2	2
CO[C@H]1C=CO[C@@]2(C)Oc3c(C)c(O)c4c(O)c(c(C=NN5CCN(C6CCCC6)CC5)c(O)c4c3C2=O)NC(=O)C(C)=CC=C[C@H](C)[C@H](O)[C@@H](C)[C@@H](O)[C@@H](C)[C@H](OC(C)=O)[C@@H]1C	x	-2	-185*	-11	-165	-33
Cc1ccc(C(=O)N/N=C\c2ccccn2)cn1	1	11*	27	10	4	2
O=C(O)C(=O)/C(=C\c1ccc([N+](=O)[O-])cc1)c1ccc2ccccc2n1	-1	2	6	9	25	15
Cc1ncc(CO)c(/C=N/NC(=O)c2ccc(O)cc2)c1O	-30	-2	0	44*	63*	24
COCCNC(=O)[C@H](C)[C@H]1C[C@]1(C)[C@H](NC(=O)OCc1ccccc1)c1ccccc1	0	9.1*	18	0	0	-4
CCCCCc1ccc(-c2ccc(=O)[nH]n2)cc1	0	-2	-77*	u	-19	-5
CCC(=O)Nc1nnc(-c2ccc(Cl)s2)o1	-5	9.3*	12	u	-3	0
O=c1[nH]c(=S)[nH]cc1Oc1ccc(Cl)cc1Cl	0	9.0*	-48	5	-2	2
CCSc1nc(O)cc(=O)[nH]1	1	11*	34	2	-1	-1
C=CCNC(=O)/C(C#N)=C/c1cc(Br)ccc1OC	-1	11*	12	2	-1	0
COc1cc(C=Nn2c(-c3cc(-c4ccccc4)n[nH]3)n[nH]c2=S)ccc1OC(C)=O	-1	x	x	x	x	x
N#C/C(=C\c1ccc(F)cc1)C(=O)Nc1ccccn1	0	x	14	39*	x	x
O=C(O)C(=O)/C(=C\c1ccsc1)c1ccc2ccccc2n1	-58	x	5	20*	x	x
Cc1ncc(CO)c(/C=N/NC(=S)Nc2ccc(Cl)c(Cl)c2)c1O	-46	5	-210*	5	10	11
Cc1cccc(OCc2nc(-c3ccc(Br)o3)no2)c1	0	-1	-78*	6	-3	0
CCOc1ccc2nc(SC3CC(=O)N(c4ccccc4)C3=O)sc2c1 (configuration not stated)	x	-1	-2	3	10	5
O=C1CCC(c2ccccc2)=NN1	0	-2	9	1	-4	0
CC1=Nc2ccccc2/C1=C/c1sc(=N)n(-c2nccs2)c1O	x	0	20	23*	-112	-42
SMILES	proKLK7 act	Wee1 degr inh	AI-2 QS mod	RanGTP-Impb inh	Runt-SMMHC FRET	Runt-CBFb FRET
COC(=O)C1=CO[C@@H](C)[C@H]2CN3CCc4c([nH]c5ccccc45)[C@@H]3C[C@H]12	2	x	x	x	x	x
CN(Cc1ccccc1)C1=CC(=[N+]2CCCCC2)CC(C)(C)C1	0	-1	22	4	8	-11
CCCOc1ccc(/C=N\NC(=O)CCc2n[nH]c(=O)[nH]c2=O)cc1OC	0	9.6*	4	1	3	-1
COCCN1C(=O)c2oc3cc(C)c(C)cc3c(=O)c2C1c1ccc(O)cc1 (configuration not stated)	0	9.1*	13	u	x	x
CCOc1ccc(C2C(C#N)=C(N)SC(N)=C2C#N)cc1OCC	-1	x	32	33*	27	12
CCCn1nc(NC(=O)CC)c2cc3cccc(C)c3nc21	3	x	26	55*	x	x
COc1ccc(CC(=O)Nc2nn(C)c3nc4c(C)cccc4cc23)cc1	-2	4	15	6	72*	11
CCN(CC)C1CC(=O)N(c2cccc(C)c2)C1=O (configuration not stated)	x	10.0*	26	0	3	6
S=c1[nH]c2ccc(Cl)cc2[nH]1	0	-2	11	-3	0	5
COc1cccc(CC(=O)O[C@@H]2CCC[C@@]3(C(=O)N(Cc4ccccc4)c4ccccc43)[C@H]2NC(=O)CCc2ccccc2)c1	1	x	x	x	x	x
CCOC(=O)C1=C(C(=O)OCC)C2N(Cc3ccc(C(F)(F)F)cc3)c3ccccc3[C@@]23C[C@@H](C(=O)OC)N(S(=O)(=O)c2ccc(OC)cc2)C3=N1 (some centres not stated)	1	x	x	x	x	x
COCc1[nH]nc2c1C(c1ccc(C)cc1)NC2=O (configuration not stated)	0	x	x	x	x	x
O=C(N/N=C/c1sc2ccccc2c1O)c1ccccc1	x	6	-81*	8	-80	-9
COc1ccc(S(=O)(=O)N2CCN(CC(=O)N3CCc4ccccc4C3)CC2)cc1OC	0	x	x	x	x	x
COc1ccc(Br)cc1CNC(=O)c1ccc2c(c1)N(C)CCS2	-37	x	-1	0	x	x
O=c1cc(CN2CCN(CCO)CC2)c2cc3c(cc2o1)CCC3	0	-2	20	0	2	-1
N#C/C(=C\c1ccc(O)c(O)c1)C(=O)Nc1cccc2ncccc12	1	x	34	93*	x	x
CCSc1nnc(NC(=O)c2ccccn2)s1	0	0	-121*	2	-1	1
O=c1oc2c(CN3CCOCC3)c(O)ccc2c2ccccc12	1	0	14	-5	-14	x
N#Cc1cnc2ncnn2c1-c1ccccc1	0	-1	20	u	1	-2
N#C/C(=C\c1ccc(O)c(O)c1)C(=O)Nc1ccccc1	0	x	x	x	x	x

Assay outcomes: PubChem BioAssay, several laboratories
